The full list was thinned out, with hits kept by preference.
Dyrk1A ADPGlo – rat Dyrk1A kinase inhibitors, primary screen, biochemical, single point, plate reader; Dual specificity tyrosine-phosphorylation-regulated kinase 1A (Rattus norvegicus), Q63470; ADP-Glo luminescence, NFATc1 peptide; inhibition, % at 12.5 µM; actives 0.43% (n = 310,000); AID 504441, 2011; in the data active = inhibition above about 50%
GSK3A inh – blockers of GSK3A enzyme activity – biochemical, luminescence, cell-free homogeneous, HTS, primary screen; inhibition, % at 10 µM; AID 2650, 2010; actives 0.1% (n = 320,000); GSK-3 alpha kinase, ADP-Glo luminescence, 60 min;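 active = more than half of replicates show inhibition above 20%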;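 note: GST-tagged GSK-3 alpha with peptide substrate and 25 µM ATP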
STK33 kinase inh – inhibitors of purified STK33 kinase, primary screen, biochemical, ADP-Glo luminescence, homogeneous, cell-free; Serine/threonine-protein kinase 33 (Homo sapiens), Q9BYT3; MBP phosphorylation; inhibition, % at 10 µM; actives 0.073% (n = 320,000); AID 2661, 2010;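 active = inhibition at or above 25%, using the most active replicate where run in duplicate; inactive = inhibition below 25%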
CDK5 inh – inhibitors of human CDK5/p35 kinase, primary screen, biochemical, single concentration | inhibition, % at 10 µM | Cyclin-dependent kinase 5 (Homo sapiens) + Cyclin-dependent kinase 5 activator 1 (Homo … | actives 0.01% (n = 330,000) | AID 488839, 2010 | Recombinant CDK5/p35, ADP-Glo luminescence, 60 min;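 active = highest replicate inhibition of at least 50% and at least 75% of replicates reaching 50%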
GSK3beta inhib – human GSK3beta kinase inhibitors, primary screen, biochemical, cell-free homogeneous, HTS. GST-GSK3beta kinase, ADP-Glo luminescence, 60 min; active compounds read low. activity score (negative = inhibition), % at 10 µM. actives 0.038% (n = 300,000);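 active = more than half of replicate wells score below -50%, meaning over 50% inhibition versus plate controls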
Target sequence (P49841 whole entry, looked up): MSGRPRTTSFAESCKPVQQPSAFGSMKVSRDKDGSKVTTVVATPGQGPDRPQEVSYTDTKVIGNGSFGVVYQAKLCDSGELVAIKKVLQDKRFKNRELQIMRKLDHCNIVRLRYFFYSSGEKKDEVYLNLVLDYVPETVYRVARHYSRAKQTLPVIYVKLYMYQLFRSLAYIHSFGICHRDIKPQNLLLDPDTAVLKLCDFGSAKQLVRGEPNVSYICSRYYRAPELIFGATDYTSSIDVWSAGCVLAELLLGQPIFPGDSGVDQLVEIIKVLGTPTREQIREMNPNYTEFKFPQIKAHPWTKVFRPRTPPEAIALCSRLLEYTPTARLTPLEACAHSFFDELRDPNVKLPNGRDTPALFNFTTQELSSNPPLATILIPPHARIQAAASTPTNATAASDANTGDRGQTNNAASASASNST
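Test system: GST-tagged human GSK3beta kinase, cell-free; evaluation: activity score scaled between in-plate DMSO and GW8510 controls; measured by: ADP-Glo luminescence; incubation: 60 min reaction, RT; benchmarks: DMSO and 20 µM GW8510; reagent: peptide substrate plus 25 µM ATP (final); medium: Tris/MgCl2 kinase buffer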
Dyrk1A artifact – ADP-Glo luciferase interference without Dyrk1A, dose response, artefact control for Dyrk1A inhibitor project, biochemical, luminescence, cherry-pick, set 02; AID 588348, 2011; 1,300 tested, under 10 active; shares compounds with Dyrk1A ADPGlo; ADP-Glo luciferase artifact assay, no Dyrk1A; AC50, µM (titrated, usually from 12 µM);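 active = fitted half-maximal dose AC50 no more than ten times the top valid tested dose, with luminescence dropping as dose rises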
Each line names hits and unclear results; the compound was inactive in the other large screens (follow-up assays come after a bar, where shown); ! = not confirmed by another sample.

C=CCSc1nc(NC)c2sccc2n1	Dyrk1A ADPGlo 58 | Dyrk1A artifact inactive
CC12CCC(C(=O)Nc3nc4ccc(Br)cc4s3)(OC1=O)C2(C)C (stereo not drawn)	Dyrk1A ADPGlo 81.8 | Dyrk1A artifact inactive
CC(C)NS(=O)(=O)c1ccc(OCC(=O)N(C)Cc2ccccc2)cc1	Dyrk1A ADPGlo 83 | Dyrk1A artifact inactive
COc1ccc(-n2c(C)nc3cc(C(=O)NCc4ccco4)ccc32)cc1	Dyrk1A ADPGlo 51.1 | Dyrk1A artifact inactive
Cc1nc(NC(=O)c2ccccc2)sc1-c1csc(N)n1	Dyrk1A ADPGlo 60 | Dyrk1A artifact inactive
COc1cc(/C=c2\s/c(=C\C(=O)C(C)(C)C)[nH]c2=O)cc(OC)c1OC	none
Cc1ccc(C)c(NC(=O)c2cc(S(=O)(=O)N3CCOCC3)cn2C)c1	none
CCOc1ccc(C(=O)c2cccs2)cc1	none
CC1CCC(NC(=O)c2cc(S(=O)(=O)N3CCCCC3)c[nH]2)CC1 (stereo not drawn)	Dyrk1A ADPGlo 57 | Dyrk1A artifact inactive
CCC(=O)Nc1cccc(-c2ccc(N3CCCCC3)nn2)c1	none
CCOc1ccc(/C=C2\SC(=S)N(C)C2=O)cc1OC	none (no result: Dyrk1A ADPGlo, CDK5 inh)
CC(C)Oc1ccc(C(CC(=O)NCc2ccco2)c2ccccc2)cc1 (stereo not drawn)	Dyrk1A ADPGlo 55 | Dyrk1A artifact inactive
O=C1c2cc(O)cc(O)c2C(=O)c2c1cc(O)c([C@@H](CO)CCO)c2O	none
O=C(CSc1nc(-c2cccs2)cc(C(F)(F)F)n1)NCCCn1ccnc1	none
COc1ccc(/C=N/NC(=O)c2cc3cc(OC)c(OC)cc3[nH]2)cc1	none
CN1CCN(c2nc(-c3ccccc3Cl)nc3ccccc23)CC1	none
COc1ccc2c(c1)CC/C(=C\C=C\c1ccccc1OC)C2=O	none
COc1ccc(-c2nnc(CSc3ncnc4sc5c(c34)CCC5)o2)cc1OC	none (no result: Dyrk1A ADPGlo, GSK3A inh, STK33 kinase inh, GSK3beta inhib)
COc1ccc(N/C=C2\C(=O)CCc3c2oc2cc(Cl)c(O)c(Cl)c32)cc1	Dyrk1A ADPGlo 54.8 | Dyrk1A artifact inactive
CCCC(=O)NCCc1nc2cc([N+](=O)[O-])ccc2n1C	none
CCOc1cccc(-c2c(C(=O)N/N=C/c3ccoc3)nnn2-c2nonc2N)c1	none (no result: Dyrk1A ADPGlo, CDK5 inh)
CCCCC(=O)Nc1ccc2c3c(cccc13)CC2	none
NC(N)=NC(=O)c1nc(Cl)c(N)nc1N	Dyrk1A ADPGlo 64! | Dyrk1A artifact inactive
CC1=C(C(=O)OC(C)C)C(c2cccs2)n2ncnc2N1 (stereo not drawn)	none
COc1ccc(OC)c(N)c1	none
CCNc1nc(N)nc(-c2cc(Cl)ccc2O)n1	Dyrk1A ADPGlo 67.0, GSK3A inh 72.3, STK33 kinase inh 74.6, GSK3beta inhib -72.7 | Dyrk1A artifact inactive
CCCOc1ccc(/C=N/NC(=O)CN2CCCCC2)cc1	Dyrk1A ADPGlo 70.7 | Dyrk1A artifact inactive
CC(=O)Nc1cccc(NC(=O)c2cc3ccccc3o2)c1	Dyrk1A ADPGlo 52.5 | Dyrk1A artifact inactive
Cc1ccc2nc(NC(=O)CCCC(=O)O)sc2c1	Dyrk1A ADPGlo 61.8 | Dyrk1A artifact inactive
Nc1cccnc1Oc1ccccc1F	none
O=C1CCN(CCCc2ccccc2)CCN1[C@H](CO)c1ccccc1	Dyrk1A ADPGlo 51 | Dyrk1A artifact inactive

Compound activity from PubChem BioAssay.
